Measured values taken from ChEMBL document CHEMBL1131572, “A potent, orally bioavailable benzazepinone growth hormone secretagogue” (1998).

organism: Rattus norvegicus; assay: In vitro growth hormone (GH) releasing activity in rat primary pituitary cells.; type: functional; conditions: Pituitary gland cell, read-out: ED50 (the source's name)
Method in brief: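 Rat anterior pituitaries dispersed with 0.2% collagenase and 0.2% hyaluronidase, then cultured 3–4 days at 37 °C, 5% CO₂, in DMEM with 10% horse serum and 2.5% FBS. Cells washed in medium with 25 mM HEPES pH 7.4, then exposed in quadruplicate to serially diluted agents (final 1% DMSO) for 15 min at 37 °C. Medium GH measured by double-antibody RIA; ED₅₀ = dose giving 50% maximal GH release.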

Compared with CC(C)(N)C(=O)N[C@@H]1CCc2ccccc2N(Cc2ccc(-c3ccccc3-c3nn[nH]n3)cc2)C1=O, CC(C)(N)CC(=O)N[C@@H]1CCc2ccccc2N(Cc2ccc(-c3ccccc3-c3nn[nH]n3)cc2)C1=O is 2-fold higher in EC50: 0.03 µM for the first, 0.06 µM for the second. The first is the more potent here.

Compared with CN(C)C(=O)NCc1ccccc1-c1ccc(CN2C(=O)[C@H](NC(=O)C(C)(C)N)CCc3ccccc32)cc1, CC(C)(N)C(=O)N[C@@H]1CCc2ccccc2N(Cc2ccc(-c3ccccc3CNC(N)=O)cc2)C1=O is 2.9-fold lower in EC50: 0.06 µM for the first, 0.021 µM for the second. The second is the more potent here.

Compared with CNC(=O)NCc1ccccc1-c1ccc(CN2C(=O)[C@H](NC(=O)CC(C)(C)N)CCc3ccccc32)cc1, CC(=O)NCc1ccccc1-c1ccc(CN2C(=O)[C@H](NC(=O)CC(C)(C)N)CCc3ccccc32)cc1 is 33-fold higher in EC50: 0.006 µM for the first, 0.2 µM for the second. The first is the more potent here.

Going from CC(C)(N)C(=O)N[C@@H]1CCc2ccccc2N(Cc2ccc(-c3ccccc3CNC(=O)NCCO)cc2)C1=O to CCCNC(=O)NCc1ccccc1-c1ccc(CN2C(=O)[C@H](NC(=O)C(C)(C)N)CCc3ccccc32)cc1, the EC50 rises from 0.002 µM to 0.144 µM (72-fold). The first is the more potent here.

Compared with CCNC(=O)NCc1ccccc1-c1ccc(CN2C(=O)[C@H](NC(=O)C(C)(C)N)CCc3ccccc32)cc1, CNC(=O)NCc1ccccc1-c1ccc(CN2C(=O)[C@H](NC(=O)C(C)(C)N)CCc3ccccc32)cc1 is 6-fold lower in EC50: 0.006 µM for the first, 0.001 µM for the second. The second is the more potent here.

Going from CC(C)NC(=O)NCc1ccccc1-c1ccc(CN2C(=O)[C@H](NC(=O)C(C)(C)N)CCc3ccccc32)cc1 to CC(C)(N)C(=O)N[C@@H]1CCc2ccccc2N(Cc2ccc(-c3ccccc3CNC(=O)NC3CC3)cc2)C1=O, the EC50 falls from 0.27 µM to 0.045 µM (6-fold).

CNC(=O)NCCc1ccccc1-c1ccc(CN2C(=O)[C@H](NC(=O)C(C)(C)N)CCc3ccccc32)cc1 and CNC(=O)Nc1ccccc1-c1ccc(CN2C(=O)[C@H](NC(=O)CC(C)(C)N)CCc3ccccc32)cc1 are within 1.5-fold of each other in EC50: 0.04 µM for the first, 0.05 µM for the second.

Compared with CC(C)(N)C(=O)N[C@@H]1CCc2ccccc2N(Cc2ccc(-c3ccccc3CNC(=O)NCc3ccccc3)cc2)C1=O, CC(C)(N)CC(=O)N[C@@H]1CCc2ccccc2N(Cc2ccc(-c3ccccc3CN)cc2)C1=O is higher in EC50: 0.39 µM for the first, over 1 µM for the second.

CC(C)(N)CC(=O)N[C@@H]1CCc2ccccc2N(Cc2ccc(-c3ccccc3C(N)=O)cc2)C1=O gave an EC50 of 0.08 µM.
